≈ marks a conversion by molar mass, not a printed value. Calls of active or inactive are those of the source. The rule behind the calls is not given here.
Assays:
[1] = test system: SK-OV-3; experiment: Cytotoxicity against human SK-OV3 cells; format: functional
Summary of the method: (§1)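 NCI Developmental Therapeutics Program cell panel. GI50 is the concentration that reduces growth of treated cells to half that of untreated controls. TGI is the concentration that completely halts growth.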

[2] = test system: ACHN; experiment: Cytotoxicity against human ACHN cells; format: functional; summary of the method: as §1
[3] = test system: PC-3; experiment: Cytotoxicity against human PC3 cells; format: functional; summary of the method: as §1
[4] = test system: Hs-578T; experiment: Cytotoxicity against human HS578T cells; format: functional; summary of the method: as §1
[5] = test system: Fusarium proliferatum; experiment: Antimicrobial activity against Fusarium proliferatum at 0.3 uM after 72 hrs by microtiter assay; format: functional
Summary of the method: (§2)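 96-well microdilution broth assay with conidia (3 × 10^5 conidia/mL, harvested from 7-day PDA cultures and filtered) against F. oxysporum, F. proliferatum and F. solani at 0.3, 3 and 30 µM. Plates were held at 24 ± 1 °C under a 12 h photoperiod. Growth was read at 620 nm at 24, 48 and 72 h and reported as percent inhibition from mean absorbance with standard error.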

[6] = test system: Fusarium proliferatum; experiment: Antimicrobial activity against Fusarium proliferatum at 3 uM after 48 hrs by microtiter assay; format: functional; summary of the method: as §2
[7] = test system: Fusarium proliferatum; experiment: Antimicrobial activity against Fusarium proliferatum at 3 uM after 72 hrs by microtiter assay; format: functional; summary of the method: as §2
[8] = test system: Aspergillus fumigatus; experiment: Antimicrobial activity against Aspergillus fumigatus ATCC 90906; format: functional, organism-based
[9] = test system: Cryptococcus neoformans; experiment: Antimicrobial activity against Cryptococcus neoformans ATCC 90113; format: functional, organism-based
[10] = test system: Fusarium proliferatum; experiment: Antimicrobial activity against Fusarium proliferatum at 0.3 uM after 48 hrs by microtiter assay; format: functional; summary of the method: as §2
[11] = test system: Escherichia coli; experiment: Antimicrobial activity against Escherichia coli; format: functional, organism-based
[12] = test system: Staphylococcus aureus; experiment: Antimicrobial activity against methicillin-resistant Staphylococcus aureus; format: functional, organism-based
[13] = test system: Candida albicans; experiment: Antimicrobial activity against Candida albicans ATCC 90028; format: functional, organism-based
[14] = test system: Mycobacterium intracellulare; experiment: Antimicrobial activity against Mycobacterium intracellular ATCC 23068; format: functional, organism-based
[15] = test system: Leishmania donovani; experiment: Antiparasitic activity against Leishmania donovani; format: functional, organism-based
[16] = test system: Mycobacterium tuberculosis; experiment: Antibacterial activity against Mycobacterium tuberculosis H37Rv at 16 ug/mL by micro plate alamar blue assay; format: functional
Summary of the method: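 M. tuberculosis H37Rv ATCC 27294 grown in BACTEC 12B medium; microplate Alamar blue assay (MABA). Primary screen at a single concentration of 16 µg/mL, read as percent inhibition.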

[17] = test system: Mycobacterium tuberculosis; experiment: Antibacterial activity against Mycobacterium tuberculosis H37Rv by micro plate alamar blue assay; format: functional
[18] = test system: Fusarium oxysporum; experiment: Antimicrobial activity against Fusarium oxysporum at 0.3 uM after 48 hrs by microtiter assay; format: functional; summary of the method: as §2
[19] = test system: Fusarium oxysporum; experiment: Antimicrobial activity against Fusarium oxysporum at 0.3 uM after 72 hrs by microtiter assay; format: functional; summary of the method: as §2
[20] = test system: Fusarium solani; experiment: Antimicrobial activity against Fusarium solani at 0.3 uM after 48 hrs by microtiter assay; format: functional; summary of the method: as §2
[21] = test system: Fusarium solani; experiment: Antimicrobial activity against Fusarium solani at 0.3 uM after 72 hrs by microtiter assay; format: functional; summary of the method: as §2
[22] = test system: Fusarium oxysporum; experiment: Antimicrobial activity against Fusarium oxysporum at 3 uM after 48 hrs by microtiter assay; format: functional; summary of the method: as §2
[23] = test system: Fusarium oxysporum; experiment: Antimicrobial activity against Fusarium oxysporum at 3 uM after 72 hrs by microtiter assay; format: functional; summary of the method: as §2
[24] = test system: Fusarium solani; experiment: Antimicrobial activity against Fusarium solani at 3 uM after 48 hrs by microtiter assay; format: functional; summary of the method: as §2
[25] = test system: Fusarium solani; experiment: Antimicrobial activity against Fusarium solani at 3 uM after 72 hrs by microtiter assay; format: functional; summary of the method: as §2
[26] = test system: Fusarium oxysporum; experiment: Antimicrobial activity against Fusarium oxysporum at 30 uM after 48 hrs by microtiter assay; format: functional; summary of the method: as §2
[27] = test system: Fusarium oxysporum; experiment: Antimicrobial activity against Fusarium oxysporum at 30 uM after 72 hrs by microtiter assay; format: functional; summary of the method: as §2
[28] = test system: Fusarium solani; experiment: Antimicrobial activity against Fusarium solani at 30 uM after 48 hrs by microtiter assay; format: functional; summary of the method: as §2
[29] = test system: Fusarium solani; experiment: Antimicrobial activity against Fusarium solani at 30 uM after 72 hrs by microtiter assay; format: functional; summary of the method: as §2
[30] = test system: A549; experiment: Cytotoxicity against human A549 cells; format: functional; summary of the method: as §1
[31] = test system: NCI-H322M; experiment: Cytotoxicity against human NCI-H322M cells; format: functional; summary of the method: as §1
[32] = test system: RPMI-8226; experiment: Cytotoxicity against human RPMI8226 cells; format: functional; summary of the method: as §1
[33] = test system: HCC 2998; experiment: Cytotoxicity against human HCC2998 cells; format: functional; summary of the method: as §1
[34] = test system: HCT-15; experiment: Cytotoxicity against human HCT15 cells; format: functional; summary of the method: as §1
[35] = test system: HT-29; experiment: Cytotoxicity against human HT29 cells; format: functional; summary of the method: as §1
[36] = test system: KM12; experiment: Cytotoxicity against human KM12 cells; format: functional; summary of the method: as §1
[37] = test system: SNB-75; experiment: Cytotoxicity against human SNB75 cells; format: functional; summary of the method: as §1
[38] = test system: UACC-257; experiment: Cytotoxicity against human UACC257 cells; format: functional; summary of the method: as §1
[39] = test system: Fusarium proliferatum; experiment: Antimicrobial activity against Fusarium proliferatum at 30 uM after 48 hrs by microtiter assay; format: functional; summary of the method: as §2
[40] = test system: Fusarium proliferatum; experiment: Antimicrobial activity against Fusarium proliferatum at 30 uM after 72 hrs by microtiter assay; format: functional; summary of the method: as §2
[41] = test system: Fusarium proliferatum; experiment: Fungicidal activity against Fusarium proliferatum at 30 uM after 72 hrs by microtiter plate assay; format: functional, organism-based
Summary of the method: (§3)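 After 72 h of microtiter broth exposure at 30 µM, 20 µL from each well was plated onto compound-free potato dextrose agar and incubated 3 days at 28 °C. No regrowth was scored fungicidal; regrowth was scored fungistatic.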

[42] = test system: Fusarium solani; experiment: Fungicidal activity against Fusarium solani at 30 uM after 72 hrs by microtiter assay; format: functional, organism-based; summary of the method: as §3
[43] = test system: Fusarium proliferatum; experiment: Antifungal activity against Fusarium proliferatum at 20 ug/mL after 3 days by fluorescence assay; format: functional, organism-based
Summary of the method: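 Fusarium proliferatum conidia in potato dextrose broth in a tube with the coumarin (DEAC)-labelled probe at 20 µg/mL, held at 24 ± 1 °C. Hyphae and mycelia were viewed at 4, 8, 16, 24, 48 and 72 h by light and epifluorescence microscopy at 400× and 1000×. Conidia were first checked for autofluorescence.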

[44] = test system: Fusarium oxysporum; experiment: Fungicidal activity against Fusarium oxysporum at 30 uM after 72 hrs by microtiter plate assay; format: functional, organism-based; summary of the method: as §3

In the case of `C/C=C1\NC(=O)[C@H](Cc2ccccc2)NC(=O)[C@@H](C(C)C)NC(=O)[C@@H]([C@H](C)CC)NC(=O)[C@H](NC(=O)[C@H](NC(=O)[C@H](CCCN)NC(=O)[C@H]2CCCN2C(=O)[C@H](NC(=O)[C@@H](NC(=O)[C@@H](NC(=O)[C@H](NC(=O)CCCC(C)C)C(C)C)[C@@H](C)O)C(C)C)C(C)C)[C@H](C)CC)[C@H](C)OC(=O)[C@H](C(C)C)NC1=O` [KAHALALIDE F], the GI50 [1] is reported as 191 nM, the TGI [1] is reported as 355 nM and the GI50 [2] is reported as 1660 nM. It also gave a TGI [2] of 3240 nM, a GI50 [3] of 170 nM and a TGI [3] of 324 nM. It also gave a GI50 [4] of 162 nM, a TGI [4] of 479 nM and an inhibition at 0.3 µM [5] of 0%. For the same compound, the inhibition at 3 µM [6] was 0%, the inhibition at 3 µM [7] was 0% and the IC50 [8] was 3210 nM. It also gave an MFC [8] of 20 µM (≈ 29.6 µg/mL), an MIC [8] of 10 µM (≈ 14.8 µg/mL) and an IC50 [9] of 1530 nM. The MFC [9] was 5 µM (≈ 7.39 µg/mL), the MIC [9] was 5 µM (≈ 7.39 µg/mL) and the inhibition at 0.3 µM [10] was 0%. For the same compound, the Activity [11] was “inactive”, the Activity [12] was “inactive” and the IC50 [13] was 3020 nM. The MFC [13] was 20 µM (≈ 29.6 µg/mL), the MIC [13] was 10 µM (≈ 14.8 µg/mL) and the IC50 [14] was over 20000 nM. It also gave an MBC [14] of over 20 µM, an MIC [14] of over 20 µM and an IC50 [15] of 17 µg/mL (≈ 11.5 µM). For the same compound, the IC90 [15] was 34 µg/mL (≈ 23 µM), the inhibition at 16 µg/mL [16] was 67% and the MIC [17] was over 16 µg/mL. It also gave an inhibition at 0.3 µM [18] of 0%, an inhibition at 0.3 µM [19] of 0% and an inhibition at 0.3 µM [20] of 0%. The inhibition at 0.3 µM [21] was 0%, the inhibition at 3 µM [22] was 0% and the inhibition at 3 µM [23] was 0%. The inhibition at 3 µM [24] was 9.9%, the inhibition at 3 µM [25] was 0% and the inhibition at 30 µM [26] was 100%. The inhibition at 30 µM [27] was 99.6%, the inhibition at 30 µM [28] was 98.9% and the inhibition at 30 µM [29] was 99.9%. For the same compound, the GI50 [30] was 135 nM, the TGI [30] was 302 nM and the GI50 [31] was 191 nM. It also gave a TGI [31] of 372 nM, a GI50 [32] of 1740 nM and a TGI [32] of 6920 nM. The GI50 [33] was 288 nM, the TGI [33] was 616 nM and the GI50 [34] was 269 nM. It also gave a TGI [34] of 741 nM, a GI50 [35] of 162 nM and a TGI [35] of 316 nM. The GI50 [36] was 182 nM, the TGI [36] was 363 nM and the GI50 [37] was 224 nM. The TGI [37] was 1900 nM, the GI50 [38] was 1020 nM and the TGI [38] was 2820 nM. The inhibition at 30 µM [39] was 99.8%, the inhibition at 30 µM [40] was 100% and the Activity [41] was “Active”. For the same compound, the Activity [42] was “Active”, the Activity [43] was “Active” and the Activity [44] was “Active”.

— ChEMBL document CHEMBL1148762, “Lysosome and HER3 (ErbB3) selective anticancer agent kahalalide F: semisynthetic modifications and antifungal lead-exploration studies” (J Med Chem, 2007)
